Reference: article PMC5767125 (Journal of medicinal chemistry, 2017)

What was measured:
D3R = D3R (Homo sapiens, UniProt P35462); assay: Inhibition of forskolin-dependent stimulation of adenylyl cyclase; type: cell-based; settings: compound at 10x the Ki value; efficacy relative to full agonist Quinpirole
Outline: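 Test compound at 10x its Ki, assessed for inhibiting forskolin-dependent adenylyl cyclase stimulation. Output is mean percent efficacy ± SEM relative to the full agonist quinpirole.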

5-HT2A receptor = 5-HT2A receptor (Homo sapiens, UniProt P28223); assay: 5-HT2A receptor binding; settings: data not shown; comparable to those at 5-HT1AR
5-HT2c receptor = biological target: T1, 5-HT2c receptor (Homo sapiens, UniProt P28335); assay: 5-HT2c receptor binding; settings: data not shown; comparable to those at 5-HT1AR
T1 sequence (P28335 33-458): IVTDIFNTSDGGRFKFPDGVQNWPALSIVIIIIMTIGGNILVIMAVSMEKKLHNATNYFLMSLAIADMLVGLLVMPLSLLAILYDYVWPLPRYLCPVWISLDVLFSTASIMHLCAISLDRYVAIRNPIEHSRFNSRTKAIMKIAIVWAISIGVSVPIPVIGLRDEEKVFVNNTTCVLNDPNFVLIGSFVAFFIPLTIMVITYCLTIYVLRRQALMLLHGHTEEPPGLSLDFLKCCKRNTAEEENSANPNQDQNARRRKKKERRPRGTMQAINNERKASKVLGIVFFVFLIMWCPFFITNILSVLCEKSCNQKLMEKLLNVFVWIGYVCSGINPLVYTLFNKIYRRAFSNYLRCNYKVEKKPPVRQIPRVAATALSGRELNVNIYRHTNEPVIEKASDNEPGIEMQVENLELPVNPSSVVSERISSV

5-HT2A receptor, sequence (P28223 whole entry): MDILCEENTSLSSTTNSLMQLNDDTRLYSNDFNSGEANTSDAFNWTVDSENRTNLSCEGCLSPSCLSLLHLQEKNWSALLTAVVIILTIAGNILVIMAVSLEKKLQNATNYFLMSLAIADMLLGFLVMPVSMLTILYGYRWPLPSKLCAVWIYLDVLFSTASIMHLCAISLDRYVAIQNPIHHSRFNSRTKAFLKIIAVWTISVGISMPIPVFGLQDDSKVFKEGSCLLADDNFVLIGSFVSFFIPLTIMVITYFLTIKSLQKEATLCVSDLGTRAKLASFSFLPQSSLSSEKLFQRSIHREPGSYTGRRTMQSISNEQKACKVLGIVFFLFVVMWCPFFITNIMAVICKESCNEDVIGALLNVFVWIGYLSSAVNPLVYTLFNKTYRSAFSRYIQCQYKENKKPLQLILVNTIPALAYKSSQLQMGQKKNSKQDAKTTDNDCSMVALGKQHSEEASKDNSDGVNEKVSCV
D3R, sequence (P35462 whole entry): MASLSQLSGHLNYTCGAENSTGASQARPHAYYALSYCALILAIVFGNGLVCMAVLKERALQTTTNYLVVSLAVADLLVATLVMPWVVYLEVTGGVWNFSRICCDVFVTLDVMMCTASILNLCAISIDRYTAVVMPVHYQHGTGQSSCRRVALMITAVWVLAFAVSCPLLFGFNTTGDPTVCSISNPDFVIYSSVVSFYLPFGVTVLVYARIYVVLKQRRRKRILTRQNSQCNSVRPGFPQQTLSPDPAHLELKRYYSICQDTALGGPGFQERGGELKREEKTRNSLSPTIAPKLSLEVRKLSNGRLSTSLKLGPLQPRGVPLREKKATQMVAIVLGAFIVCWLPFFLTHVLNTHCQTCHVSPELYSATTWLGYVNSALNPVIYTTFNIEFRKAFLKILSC

| SMILES | functional activity, adenylyl cyclase assay (D3R) | binding affinity at 5-HT2A receptor (5-HT2A receptor) | binding affinity at 5-HT2c receptor (5-HT2c receptor) |
| --- | --- | --- | --- |
| COc1ccccc1N1CCC2(CCN(CCCSc3nnc(-c4ccccc4)n3C)CC2)C1 [Compound 14] | low activity | low binding affinities | low binding affinities |
| Cn1c(SCCCN2CCC3(CC2)CCN(c2ccc(F)cc2)CC3)nnc1-c1ccccc1 [Compound 15c] | low activity | low binding affinities | low binding affinities |
| COc1ccccc1N1CCC2(CCN(CCCSc3nnc(-c4ccccc4)n3C)CC2)CC1 [Compound 15a] | partial agonist | low binding affinities | low binding affinities |
